These results are taken from ChEMBL document CHEMBL1782055, “2,3-dideoxy hex-2-enopyranosid-4-uloses as promising new anti-tubercular agents: design, synthesis, biological evaluation and SAR studies” (Eur J Med Chem, 2011).

Data set [1] concerns Mycobacterium tuberculosis. Kind of data set: Antitubercular activity against Mycobacterium tuberculosis H37Rv after 24 hrs by BACTEC radiometric susceptibility assay. In kind it is functional. In a few lines:
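BACTEC radiometric assay in 7H12 (12B) medium with 14C-palmitic acid as substrate; 14CO2 output read daily as Growth Index (GI) at 37 °C ± 1 °C. H37Rv inoculum grown in 12B vial to GI around 300. Compounds dissolved in DMSO. Control vial held 1:100 diluted bacterial suspension. Reading continued until control GI reached 30 or more. Daily change in GI compared with control to set susceptibility and MIC.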

In data set [2] the test system is Mycobacterium tuberculosis. Kind of data set: Antitubercular activity against Mycobacterium tuberculosis H37Rv at 25 ug/mL after 24 hrs by BACTEC radiometric susceptibility assay. The class given is functional, organism-based.
The nature of data set [3]: Cytotoxicity against african green monkey Vero cells after 24 hrs by resazurin assay. Particulars: chlorocebus sabaeus. In kind it is cell-based. In a few lines:
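Vero cells (ATCC CCL-81) seeded overnight at 1 × 10⁴–[…] cells/well in RPMI with 10% heat-inactivated FBS, 37 °C, 5% CO2. Exposed in triplicate to serial dilutions, 100 to 1.56 µg/mL. Resazurin (0.1%) added for 4–5 h. Read visually (purple to pink or colourless) and by fluorescence, excitation 530 nm, emission 590 nm.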

The nature of data set [4]: Selectivity index, ratio of CC50 for african green monkey Vero cells to MIC for Mycobacterium tuberculosis H37Rv. The class given is functional.
The test system of data set [5] is Mycobacterium tuberculosis. Kind of data set: Antitubercular activity against Mycobacterium tuberculosis H37Rv at 50 ug/mL after 24 hrs by BACTEC radiometric susceptibility assay. The class given is functional, organism-based.
For data set [6], the system named is Mycobacterium tuberculosis. Kind of data set: Antitubercular activity against Mycobacterium tuberculosis H37Rv infected in mouse J774A.1 cells assessed as growth index at MIC after 8 days by BACTEC radiometric susceptibility assay. The class given is functional. In a few lines: (§1)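 J774A.1 murine macrophages infected with H37Rv (grown in 7H9 with BSA, dextrose, catalase, washed in serum-free RPMI) at MOI 1:20 for 6 h, 37 °C, 5% CO2. Seeded in triplicate, 5 × 10⁵ cells/well. Daily medium change with complete RPMI containing compound at 1× or 2× MIC. Cells lysed with 0.05% SDS on day 0 and day 6. Lysates inoculated into BACTEC vials, GI followed over 8 days.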

In data set [7] the test system is Mycobacterium tuberculosis. Kind of data set: Antitubercular activity against Mycobacterium tuberculosis H37Rv infected in mouse J774A.1 cells assessed as growth index at 2 times MIC after 8 days by BACTEC radiometric susceptibility assay. The class given is functional. In a few lines: as §1
The subject of data set [8] is Mycobacterium tuberculosis. Kind of data set: Antitubercular activity against drug-sensitive Mycobacterium tuberculosis 2280 after 24 hrs by BACTEC radiometric susceptibility assay. In kind it is functional. The note with it: Mycobacterium tuberculosis, 2280, 24 h.

Converted amounts (≈) assume the structure as drawn. The source made the active and inactive calls. The rule behind the calls is not given here.

Molecule `CCCCCCCCCCO[C@@H]1C=CC(=O)[C@@H](CO)O1` displayed an MIC in data set [1] of 12.5 µg/mL (≈ 44 µM).

In data set [1], `COc1ccc(O[C@@H]2C=CC(=O)[C@@H](COC(=O)C(C)(C)C)O2)cc1` displayed an MIC of 6.25 µg/mL (≈ 18.7 µM). Still for that read-out and setting: for `CN[C@@H]1[C@H](O[C@H]2[C@H](O[C@H]3[C@H](O)[C@@H](O)[C@H](N=C(N)N)[C@@H](O)[C@@H]3N=C(N)N)O[C@@H](C)[C@]2(O)C=O)O[C@@H](CO)[C@H](O)[C@H]1O` [STREPTOMYCIN] the value was 6 µg/mL (≈ 10.3 µM). In the case of `COc1ccc(O[C@@H]2C=CC(=O)[C@@H](CO)O2)cc1`, the outcome in data set [2] was inactive. Molecule `CC(C)O[C@@H]1C=CC(=O)[C@@H](COC(=O)C(C)(C)C)O1` showed a CC50 at 24 h in data set [3] of 12.5 µM. Moreover, the “Selectivity Index” value in data set [4] was determined as 1.09. The molecule also had an MIC in data set [1] of 3.12 µg/mL (≈ 11.6 µM). In data set [1], `CC(C)(C)O[C@@H]1C=CC(=O)[C@@H](COC(=O)C(C)(C)C)O1` showed an MIC of 6.25 µg/mL (≈ 22 µM). In turn, `CC(C)CO[C@@H]1C=C([C@H](O)c2ccc(C#N)cc2)C(=O)[C@@H](COC(=O)C(C)(C)C)O1` displayed an MIC in data set [1] of 6.25 µg/mL (≈ 15 µM).

Molecule `CCCCCCCCCCO[C@@H]1C=C([C@H](O)c2ccc([N+](=O)[O-])cc2)C(=O)[C@@H](COC(C)=O)O1` registered an MIC in data set [1] of 25 µg/mL (≈ 52.4 µM). In the case of `CCCCCO[C@@H]1C=CC(=O)[C@@H](COC(=O)C(C)(C)C)O1`, the midpoint of cytotoxicity in data set [3], the CC50 at 24 h, lay at 7.38 µM. The “Selectivity Index” value in data set [4] amounted to 1.41. The same molecule came in with an MIC in data set [1] of 1.56 µg/mL (≈ 5.23 µM). Take `CCCCCCCCCCO[C@@H]1C=C[C@H](O)[C@@H](CO)O1`: the outcome in data set [5] was inactive. The molecule `CC(C)O[C@@H]1C=CC(=O)[C@@H](CO)O1` had a minimum inhibitory concentration (MIC) in data set [1] of 25 µg/mL (≈ 134 µM). Molecule `Cc1ccc(S(=O)(=O)OC[C@H]2O[C@H](OC(C)C)C=CC2=O)cc1` came in with a cytotoxic concentration (CC50) at 24 h in data set [3] of 13.4 µM. Also, the “Selectivity Index” value in data set [4] is recorded as 1.4. Further, in data set [1], it took 3.12 µg/mL (≈ 9.18 µM) to inhibit growth (MIC). The molecule `CC(C)CCO[C@@H]1C=C(CO)C(=O)[C@@H](COC(=O)C(C)(C)C)O1` registered a minimal inhibitory concentration (MIC) in data set [1] of 25 µg/mL (≈ 76.1 µM).

Regarding `CC(C)O[C@@H]1C=C(CO)C(=O)[C@@H](COC(=O)C(C)(C)C)O1`, the minimal inhibitory concentration (MIC) in data set [1] turned out to be 25 µg/mL (≈ 83.2 µM). With `CC(C)CO[C@@H]1C=CC(=O)[C@@H](COC(=O)C(C)(C)C)O1`, the CC50 at 24 h in data set [3] stood at 28.2 µM. The “Selectivity Index” value in data set [4] is reported as 2.56. In data set [1], this molecule had an MIC of 3.12 µg/mL (≈ 11 µM). Regarding `CC(C)O[C@@H]1C=C([C@H](O)c2ccc(C#N)cc2)C(=O)[C@@H](COC(=O)C(C)(C)C)O1`, inhibition of growth in data set [1] (MIC) required 6.25 µg/mL (≈ 15.6 µM).

With `CC(=O)OC[C@H]1O[C@H](OC(C)(C)C)C=CC1=O`, the MIC in data set [1] came out at 6.25 µg/mL (≈ 25.8 µM). In the case of `CC(C)CCO[C@@H]1C=C([C@H](O)c2ccc(C#N)cc2)C(=O)[C@@H](COC(=O)C(C)(C)C)O1`, the MIC in data set [1] stood at 6.25 µg/mL (≈ 14.6 µM).

Take `CC(=O)OC[C@H]1O[C@H](OCCC(C)C)C=C([C@H](O)c2ccc([N+](=O)[O-])cc2[N+](=O)[O-])C1=O`: the MIC in data set [1] amounted to 6.25 µg/mL (≈ 13.8 µM). On to `CC(=O)OC[C@H]1O[C@H](OCCC(C)C)C=C([C@H](O)c2ccc([N+](=O)[O-])cc2)C1=O`, for which the midpoint of cytotoxicity in data set [3], the CC50 at 24 h, lay at 14.3 µM. Further, the “Selectivity Index” value in data set [4] amounted to 1.8. The lowest concentration to inhibit growth in data set [1] (MIC) was 3.12 µg/mL (≈ 7.67 µM). In data set [1], `CCCCCCCCCCO[C@@H]1C=CC(=O)[C@@H](COC(=O)C(C)(C)C)O1` showed an MIC of 12.5 µg/mL (≈ 33.9 µM). On to `CC(=O)OCC1=C[C@@H](OCCC(C)C)O[C@H](COC(=O)C(C)(C)C)C1=O`, for which the result in data set [5] was inactive. For `CC(C)CCO[C@@H]1C=CC(=O)[C@@H](CO)O1`, the MIC in data set [1] was 6.25 µg/mL (≈ 29.2 µM). Same read-out and setting: as for `CO[C@H]1/C=C/O[C@@]2(C)Oc3c(C)c(O)c4c(O)c(c(/C=N/N5CCN(C)CC5)c(O)c4c3C2=O)NC(=O)/C(C)=C\C=C\[C@H](C)[C@H](O)[C@@H](C)[C@@H](O)[C@@H](C)[C@H](OC(C)=O)[C@@H]1C` [RIFAMPIN], the figure is 2 µg/mL (≈ 2.43 µM).

Molecule `CCCCCCO[C@@H]1C=CC(=O)[C@@H](COC(=O)C(C)(C)C)O1` displayed a cytotoxic concentration (CC50) at 24 h in data set [3] of 4.8 µM. Further, the “Selectivity Index” value in data set [4] is reported as 0.48. The molecule further came in with an MIC in data set [1] of 3.12 µg/mL (≈ 10 µM). Consider `CO[C@@H]1C=CC(=O)[C@@H](CO)O1`, for which the lowest concentration to inhibit growth in data set [1] (MIC) was 25 µg/mL (≈ 158 µM). The same measure, in the same setting: for `CO[C@@H]1C=CC(=O)[C@@H](COC(C)=O)O1` the value was 6.25 µg/mL (≈ 31.2 µM). The same measure, in the same setting: as for `CCCCCCCCCCO[C@@H]1C=C([C@H](O)c2ccc(C#N)cc2)C(=O)[C@@H](COC(=O)C(C)(C)C)O1`, the figure is 12.5 µg/mL (≈ 25 µM). For the molecule `CC(=O)OC[C@H]1O[C@H](OC(C)C)C=CC1=O`, the CC50 at 24 h in data set [3] was 104 µM. The “Selectivity Index” value in data set [4] is reported as 7.6. This molecule also had an MIC in data set [1] of 3.12 µg/mL (≈ 13.7 µM). `CC(C)CCO[C@@H]1C=CC(=O)[C@@H](CC#N)O1` gave an MIC in data set [1] of 12.5 µg/mL (≈ 56 µM).

The molecule `CC(C)CCO[C@@H]1C=CC(=O)[C@@H](COC(=O)C(C)(C)C)O1` showed a CC50 at 24 h in data set [3] of 36 µM. Also, the Growth_index in data set [6] and in data set [7] was 10 throughout. Moreover, the “Selectivity Index” value in data set [4] came out at 13.5. In addition, the MIC in data set [1] and in data set [8] was 0.78 µg/mL (≈ 2.61 µM) each time.

For the molecule `CC(C)(C)O[C@@H]1C=CC(=O)[C@@H](CO)O1`, the MIC in data set [1] amounted to 25 µg/mL (≈ 125 µM).

`CC(C)CCO[C@@H]1C=C([C@H](O)c2ccc([N+](=O)[O-])cc2[N+](=O)[O-])C(=O)[C@@H](COC(=O)C(C)(C)C)O1` displayed an MIC in data set [1] of 6.25 µg/mL (≈ 12.6 µM). Same read-out and setting: for `Cc1ccc(S(=O)(=O)OC[C@H]2O[C@H](OC(C)C)C=C([C@H](O)c3ccc([N+](=O)[O-])cc3)C2=O)cc1` the value was 6.25 µg/mL (≈ 12.7 µM). In data set [3], `CCCCO[C@@H]1C=CC(=O)[C@@H](COC(=O)C(C)(C)C)O1` showed a CC50 at 24 h of 42.5 µM. Moreover, in data set [4], the “Selectivity Index” value came to 3.85. The molecule also yielded an MIC in data set [1] of 3.12 µg/mL (≈ 11 µM).

As for `CC(C)(C)C(=O)OC[C@H]1O[C@H](OCC2CC2)C=CC1=O`, the CC50 at 24 h in data set [3] was determined as 77.2 µM. In addition, in data set [4], the “Selectivity Index” value came to 6.96. The same molecule came in with an MIC in data set [1] of 3.12 µg/mL (≈ 11.1 µM). For the molecule `CO[C@@H]1C=C([C@H](O)c2ccc(C#N)cc2)C(=O)[C@@H](COC(=O)C(C)(C)C)O1`, 12.5 µg/mL (≈ 33.5 µM) was the least that counted as inhibitory in data set [1] (MIC). For the molecule `CC(=O)OC[C@H]1O[C@H](OCCC(C)C)C=CC1=O`, in data set [3], the cytotoxic concentration (CC50) at 24 h came out at 19.8 µM. Also, the “Selectivity Index” value in data set [4] was 6.6. In data set [1], this molecule displayed an MIC of 0.78 µg/mL (≈ 3.04 µM).

`CC(C)CCO[C@@H]1C=CC(=O)[C@@H](CO[Si](C)(C)C(C)(C)C)O1` came in with an MIC in data set [1] of 12.5 µg/mL (≈ 38 µM).

For the molecule `CC(C)CCO[C@@H]1C=C[C@H](O)[C@@H](CO)O1`, the outcome in data set [5] was inactive. `O=C1C=C[C@@H](OCC2CC2)O[C@@H]1CO` registered an MIC in data set [1] of 25 µg/mL (≈ 126 µM). Same read-out and setting: for `CO[C@@H]1C=CC(=O)[C@@H](COC(=O)C(C)(C)C)O1` the value was 6.25 µg/mL (≈ 25.8 µM); for `CCCCCCCCCCO[C@@H]1C=CC(=O)[C@@H](COC(C)=O)O1`, 6.25 µg/mL (≈ 19.1 µM). Still for that read-out and setting: for `CC(C)CCO[C@H]1O[C@H](COC(=O)C(C)(C)C)C(=O)[C@@H]2O[C@H]12` the value was 12.5 µg/mL (≈ 39.8 µM); for `CC(C)CO[C@@H]1C=CC(=O)[C@@H](CO)O1`, 12.5 µg/mL (≈ 62.4 µM).
